Laboratory results from ChEMBL document CHEMBL4689842, “EUbOPEN Chemogenomics Library wave 1” (2021).

Test system: U2OS
Assay: Multiplex assay against U2OS
Format: toxicity, cell-based
Settings: human
Procedure, shortened: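 Per cents of healthy-nucleus cells form the tubulin, mitochondrial-mass and membrane-permeability phenotype values. Live cells were stained at seeding with Hoechst33342, BioTracker Green Microtubule Cytoskeleton Dye, MitoTracker Red and Annexin V Alexa Fluor 680. After compound addition they were imaged on a CQ1 microscope at 37°C and 5% CO2, and CellPathfinder machine-learning gating split them into Hoechst high-intensity objects or normal cells, normal cells into healthy, pyknosed or fragmented nuclei, and pyknosed cells into mitotic or apoptotic.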

[1] = 12 h, 1 µM, compound concentration 1 uM, replicate 1
[2] = 12 h, 1 µM, compound concentration 1 uM, replicate 2
[3] = 12 h, 10 µM, compound concentration 10 uM, replicate 1
[4] = 12 h, 10 µM, compound concentration 10 uM, replicate 2
[5] = 24 h, 1 µM, compound concentration 1 uM, replicate 1
[6] = 24 h, 1 µM, compound concentration 1 uM, replicate 2
[7] = 24 h, 10 µM, compound concentration 10 uM, replicate 1
[8] = 24 h, 10 µM, compound concentration 10 uM, replicate 2
[9] = 48 h, 1 µM, compound concentration 1 uM, replicate 1
[10] = 48 h, 1 µM, compound concentration 1 uM, replicate 2
[11] = 48 h, 10 µM, compound concentration 10 uM, replicate 1
[12] = 48 h, 10 µM, compound concentration 10 uM, replicate 2

COc1ncc(-c2ccc3nccc(-c4ccnnc4)c3c2)cc1NS(=O)(=O)c1ccc(F)cc1F [OMIPALISIB]
Population Apoptotic (%) [1]: 65%
Population Fragmented Nuclei (%) [1]: 13%
Population Healthy Nuclei (%) [1]: 67%
Population Hoechst High Intensity Objects (%) [1]: 4%
Population Membrane Permeable-Phenotype (%) [1]: 6%
Population Mitochondria Different-Phenotype (%) [1]: 3%
Population Mitotic Cells (%) [1]: 34%
Population Normal (%) [1]: 95%
Population Pyknosed Nuclei (%) [1]: 18%
Population Tubulin-Different-Phenotype (%) [1]: 9%
Total Cell Count [1]: 135
Population Apoptotic (%) [2]: 50%
Population Fragmented Nuclei (%) [2]: 46%
Population Healthy Nuclei (%) [2]: 42%
Population Hoechst High Intensity Objects (%) [2]: 7%
Population Membrane Permeable-Phenotype (%) [2]: 16%
Population Mitochondria Different-Phenotype (%) [2]: 16%
Population Mitotic Cells (%) [2]: 50%
Population Normal (%) [2]: 92%
Population Pyknosed Nuclei (%) [2]: 11%
Population Tubulin-Different-Phenotype (%) [2]: 23%
Total Cell Count [2]: 51
Population Apoptotic (%) [3]: 58%
Population Fragmented Nuclei (%) [3]: 28%
Population Healthy Nuclei (%) [3]: 37%
Population Hoechst High Intensity Objects (%) [3]: 6%
Population Membrane Permeable-Phenotype (%) [3]: 14%
Population Mitochondria Different-Phenotype (%) [3]: 15%
Population Mitotic Cells (%) [3]: 41%
Population Normal (%) [3]: 93%
Population Pyknosed Nuclei (%) [3]: 33%
Population Tubulin-Different-Phenotype (%) [3]: 15%
Total Cell Count [3]: 150
Population Apoptotic (%) [4]: 65%
Population Fragmented Nuclei (%) [4]: 33%
Population Healthy Nuclei (%) [4]: 27%
Population Hoechst High Intensity Objects (%) [4]: 7%
Population Membrane Permeable-Phenotype (%) [4]: 11%
Population Mitochondria Different-Phenotype (%) [4]: 16%
Population Mitotic Cells (%) [4]: 34%
Population Normal (%) [4]: 92%
Population Pyknosed Nuclei (%) [4]: 39%
Population Tubulin-Different-Phenotype (%) [4]: 22%
Total Cell Count [4]: 77
Population Apoptotic (%) [5]: 62%
Population Fragmented Nuclei (%) [5]: 19%
Population Healthy Nuclei (%) [5]: 61%
Population Hoechst High Intensity Objects (%) [5]: 9%
Population Membrane Permeable-Phenotype (%) [5]: 5%
Population Mitochondria Different-Phenotype (%) [5]: 4%
Population Mitotic Cells (%) [5]: 37%
Population Normal (%) [5]: 90%
Population Pyknosed Nuclei (%) [5]: 18%
Population Tubulin-Different-Phenotype (%) [5]: 14%
Total Cell Count [5]: 135
Population Apoptotic (%) [6]: 33%
Population Fragmented Nuclei (%) [6]: 43%
Population Healthy Nuclei (%) [6]: 40%
Population Hoechst High Intensity Objects (%) [6]: 11%
Population Membrane Permeable-Phenotype (%) [6]: 24%
Population Mitochondria Different-Phenotype (%) [6]: 17%
Population Mitotic Cells (%) [6]: 66%
Population Normal (%) [6]: 88%
Population Pyknosed Nuclei (%) [6]: 16%
Population Tubulin-Different-Phenotype (%) [6]: 37%
Total Cell Count [6]: 50
Population Apoptotic (%) [7]: 70%
Population Fragmented Nuclei (%) [7]: 36%
Population Healthy Nuclei (%) [7]: 25%
Population Membrane Permeable-Phenotype (%) [7]: 17%
Population Mitochondria Different-Phenotype (%) [7]: 25%
Population Mitotic Cells (%) [7]: 29%
Population Pyknosed Nuclei (%) [7]: 38%
Population Tubulin-Different-Phenotype (%) [7]: 17%
Total Cell Count [7]: 170
Population Apoptotic (%) [8]: 80%
Population Fragmented Nuclei (%) [8]: 27%
Population Healthy Nuclei (%) [8]: 22%
Population Hoechst High Intensity Objects (%) [8]: 11%
Population Membrane Permeable-Phenotype (%) [8]: 35%
Population Mitochondria Different-Phenotype (%) [8]: 28%
Population Mitotic Cells (%) [8]: 20%
Population Normal (%) [8]: 88%
Population Pyknosed Nuclei (%) [8]: 49%
Population Tubulin-Different-Phenotype (%) [8]: 42%
Total Cell Count [8]: 81
Population Apoptotic (%) [9]: 59%
Population Fragmented Nuclei (%) [9]: 23%
Population Healthy Nuclei (%) [9]: 50%
Population Hoechst High Intensity Objects (%) [9]: 12%
Population Membrane Permeable-Phenotype (%) [9]: 7%
Population Mitochondria Different-Phenotype (%) [9]: 6%
Population Mitotic Cells (%) [9]: 40%
Population Normal (%) [9]: 87%
Population Pyknosed Nuclei (%) [9]: 26%
Population Tubulin-Different-Phenotype (%) [9]: 16%
Total Cell Count [9]: 142
Population Apoptotic (%) [10]: 47%
Population Fragmented Nuclei (%) [10]: 43%
Population Healthy Nuclei (%) [10]: 32%
Population Hoechst High Intensity Objects (%) [10]: 15%
Population Membrane Permeable-Phenotype (%) [10]: 39%
Population Mitochondria Different-Phenotype (%) [10]: 43%
Population Mitotic Cells (%) [10]: 52%
Population Normal (%) [10]: 84%
Population Pyknosed Nuclei (%) [10]: 23%
Population Tubulin-Different-Phenotype (%) [10]: 56%
Total Cell Count [10]: 59
Population Apoptotic (%) [11]: 83%
Population Fragmented Nuclei (%) [11]: 37%
Population Healthy Nuclei (%) [11]: 9%
Population Hoechst High Intensity Objects (%) [11]: 15%
Population Membrane Permeable-Phenotype (%) [11]: 46%
Population Mitochondria Different-Phenotype (%) [11]: 46%
Population Mitotic Cells (%) [11]: 16%
Population Normal (%) [11]: 84%
Population Pyknosed Nuclei (%) [11]: 52%
Population Tubulin-Different-Phenotype (%) [11]: 61%
Total Cell Count [11]: 181
Population Apoptotic (%) [12]: 82%
Population Fragmented Nuclei (%) [12]: 31%
Population Healthy Nuclei (%) [12]: 19%
Population Hoechst High Intensity Objects (%) [12]: 18%
Population Membrane Permeable-Phenotype (%) [12]: 81%
Population Mitochondria Different-Phenotype (%) [12]: 72%
Population Mitotic Cells (%) [12]: 17%
Population Normal (%) [12]: 81%
Population Pyknosed Nuclei (%) [12]: 49%
Population Tubulin-Different-Phenotype (%) [12]: 72%
Total Cell Count [12]: 84
